Assay outcomes: PubChem BioAssay, Sanford-Burnham Center for Chemical Genomics
SENP8 block-1: inhibitors of human SENP8 protease. AID 2540. inhibition, % at 10 µM. Q96LD8. hit rate 1.2% among 330,000. purified SENP8, Z-RLRGG-aminoluciferin cleavage, luminescence; in the data active = inhibition above about 50%
Apaf-1 inh: blocks human Apaf-1 apoptosome activity | reconstituted apoptosome caspase-3 activity, DEVD-Rh110 fluorescence | inhibition, % at 20 µM | hit rate 0.71% among 330,000 | AID 489030; active = inhibition of at least 40% at 20 µM;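 note: plate controls were DMSO wells for no effect and DEVD-CHO caspase inhibitor wells for full effect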
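Material: biochemical Apaf-1 apoptosome reconstitution. Medium: Hepes buffer, pH 7.5. Also added: cytochrome c activation, bis-DEVD rhodamine 110 substrate. Timing: 30 min compound preincubation, 50 min activation, room temperature. Measured by: rhodamine 110 fluorescence at Ex 480/Em 540 nm.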
SENP1 inh: SENP1 (human) catalytic domain inhibition; inhibition, % at 10 µM; hit rate 0.21% among 360,000; Q9P0U3; recombinant SENP1 catalytic domain, CyPet-SUMO1-YPet FRET cleavage;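 active = inhibition at least 30% at 10 µM, raw YFP signal under a set limit, fluorescence ratio 0.5 to 1.5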;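 note: 0% = enzyme with DMSO and 100% = no enzyme wells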
Target sequence (Q9P0U3 419-644 limits assumed): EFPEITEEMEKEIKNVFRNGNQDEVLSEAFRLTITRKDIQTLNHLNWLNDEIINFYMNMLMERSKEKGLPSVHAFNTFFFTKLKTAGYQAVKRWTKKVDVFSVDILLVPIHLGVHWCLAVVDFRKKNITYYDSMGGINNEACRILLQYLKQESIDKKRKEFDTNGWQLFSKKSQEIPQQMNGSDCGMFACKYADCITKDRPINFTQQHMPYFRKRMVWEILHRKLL
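Test system: hSENP1 catalytic domain, recombinant; Amount: 20 pM final SENP1 enzyme; Medium: Tris pH 8 buffer plus EDTA, NaCl, BME, BSA, NP40, catalase; Schedule: 50 min enzyme reaction, room temperature, light-protected; Technique: FRET fluorescence in CFP and YFP emission channels; Controls: no-enzyme wells low, DMSO-plus-enzyme wells high control.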
SENP6 block: blocks the human protease SENP6; hit rate 1.8% among 330,000; inhibition, % at 10 µM; Recombinant SENP6 catalytic domain, aminoluciferin luminescence; Q9GZR1;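 active = inhibition above about 50% at the single tested dose, limit read from the data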;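 note: plate controls were DMSO wells with enzyme for no effect and DMSO wells lacking enzyme for full effect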
SENP7 inh: blocks the human protease SENP7. Q9BQF6. recombinant SENP7, Z-RLRGG-aminoluciferin luminescence, 40 min. inhibition, % at 5 µM. hit rate 1.5% among 330,000;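 active = inhibition above about 50% at the single test dose, limit read from the data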;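 note: plate controls were DMSO with enzyme for no effect and no enzyme buffer wells for full effect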
SENP8 block-2: SENP8 (human) protease inhibition | Q96LD8 | recombinant SENP8, Nedd8 substrate fluorescence | inhibition, % at 20 µM | hit rate 0.64% among 360,000; in the data active = inhibition mostly above about 40%, no sharp cut-off; inactive = mostly below about 27%
SENP8 conf: human SENP8 inhibition, confirmed | shares compounds with SENP7 inh | Recombinant SENP8, Z-RLRGG-aminoluciferin luminescence, 60 min | hit rate 40% among 6,200 | inhibition, % at 12.5 µM;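 active = mean inhibition across replicates above about 50%, limit read from the data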
SENP6 confirm: confirmation of human SENP6 protease inhibitors; shares compounds with SENP7 inh; hit rate 58% among 6,200; inhibition, % at 12.5 µM; recombinant SENP6, Z-RLRGG-aminoluciferin luminescence
SENP7 conf: human SENP7 inhibition, confirmed; recombinant SENP7, Z-RLRGG-aminoluciferin luminescence, 40 min; hit rate 69% among 6,200; inhibition, % at 12.5 µM; shares compounds with SENP7 inh; AID 488917
Casp3 select: caspase-3 inhibition (SENP selectivity assay); shares compounds with SENP7 inh; purified caspase-3, Z-DEVD-aminoluciferin luminescence, 60 min; inhibition, % at 12.5 µM; hit rate 60% among 6,200; AID 488918;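 active = mean inhibition above about 50%, limit read from the data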;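 note: plate controls were enzyme with DMSO for no effect and wells without caspase-3 for full effect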
Target sequence (P42574 28-227 limits assumed): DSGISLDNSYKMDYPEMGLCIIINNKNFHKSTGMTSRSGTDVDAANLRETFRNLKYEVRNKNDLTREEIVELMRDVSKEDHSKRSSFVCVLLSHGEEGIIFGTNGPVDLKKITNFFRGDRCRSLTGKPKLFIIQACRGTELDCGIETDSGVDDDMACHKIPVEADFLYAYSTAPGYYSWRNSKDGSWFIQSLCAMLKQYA
Luc interf: counter-screen for SENP inhibitors: luminescence interference; inhibition, % at 12.5 µM; hit rate 39% among 6,200; Pre-incubated SENP8/Z-RLRGG-aminoluciferin, luciferase luminescence interference; shares compounds with SENP7 inh;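 active = mean inhibition above about 50% when retested at one dose, limit read from the data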;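 note: plate controls were DMSO wells with completed reaction for no effect and substrate without enzyme for full effect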
* hit, by the source's call; i = inactive; / = no result shown. An excerpt weighted towards active compounds, which were near 2.9% of everything screened.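 Rule for the calls, unless noted: active = mean inhibition above about 50% in the one-dose retest (limit read from the data); inactive = the rest.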

SMILES	SENP8 block-1	Apaf-1 inh	SENP1 inh	SENP6 block	SENP7 inh	SENP8 block-2	SENP8 conf	SENP6 confirm	SENP7 conf	Casp3 select	Luc interf
Cc1ccc(-c2nc3cc(N)ccc3o2)cc1	75.2*	-0.2	-36.4	87.7*	89.6*	-259.8	2.4	85.9*	96.8*	82.5*	57.9*
O=C1OCC/C1=C\NCCCCCCCCN/C=C1\CCOC1=O	/	/	-3.1	/	/	15.8	/	/	/	/	/
O=c1oc(-c2ccco2)nc2ccccc12	-11.3	8.3	-0.1	-29.0	-10.7	-16.5	/	/	/	/	/
Cc1cc(N2CCCC2)ccc1NC(=O)COc1cccc(C(F)(F)F)c1	3.7	19.4	-0.9	-14.4	-0.1	9.2	/	/	/	/	/
CN(C(=O)c1ccco1)c1nc2c(s1)CCCC2	84.7*	3.6	-1.4	-4.1	91.8*	28.2	7.6	91.1*	100.6*	93.9*	88.8*
COc1cccc(C(=O)Nc2ccc3c(c2)OCO3)c1OC	33.3	4.3	0.0	55.1*	37.1	15.6	26.9	24.7	73.0*	73.0*	54.1*
O=C(Nc1ccc(F)c(Cl)c1)c1nsc(Cl)c1Cl	91.3*	-16.4	-1.8	93.3*	95.9*	14.7	52.8*	73.5*	87.3*	80.0*	26.9
O=C(NC(=S)/C(=C1\CCCCCN1)[N+](=O)[O-])c1ccccc1	57.2*	-1.0	1.3	60.2*	60.5*	14.0	76.8*	71.1*	93.1*	73.5*	9.6
CC(=Nc1ccc(O)cc1)c1sc2ccccc2c1O	75.1*	7.2	-19.1	88.9*	78.6*	15.8	79.9*	79.9*	95.9*	68.5*	81.3*
CCOCCCNS(=O)(=O)c1ccccc1	-10.0	-5.8	-0.7	-11.6	-1.4	13.4	/	/	/	/	/
CN(Cc1cn(-c2ccccc2)nc1-c1ccc(F)cc1)C(=O)CCC(=O)O	6.9	-0.5	-0.9	10.3	4.5	24.7	/	/	/	/	/
O=C(Nc1ccccc1)C(=O)c1c[nH]c2ccccc12	89.3*	4.2	1.5	93.1*	97.0*	1.7	86.4*	89.7*	100.4*	85.1*	37.7
O=C1C=C(Nc2ccccc2)C(=O)c2ccccc21	80.2*	17.1	3.5	89.6*	81.7*	25.0	26.0	29.0	46.6	46.7	13.5
Cc1ccc2oc(-c3ccc(NC(=O)CC(C)C)cc3)nc2c1	-3.5	-11.8	-0.2	-25.1	-0.8	-302.3	/	/	/	/	/
O=C(Nc1ccc(Cl)c(S(=O)(=O)N2CCCC2)c1)c1cc(=O)[nH]c2ccccc12	5.5	7.2	-11.1	2.0	-0.2	-87.6	/	/	/	/	/
NC(=O)c1ccccc1NC(=O)c1cc(S(=O)(=O)N2CCCCC2)ccc1N1CCOCC1	-12.7	19.8	0.7	-4.0	-6.5	-425.8	/	/	/	/	/
CN(Cc1ccco1)C(=O)CC[C@H]1O[C@@H](n2ccc(=O)[nH]c2=O)[C@H](O)[C@@H]1O	/	/	-0.3	/	/	20.6	/	/	/	/	/
Cc1ccc(CNc2nc3ccccc3s2)s1	75.8*	0.2	3.1	85.3*	87.3*	22.1	73.2*	71.5*	92.2*	71.4*	34.4
CCOc1ccc2oc(C(=O)Nc3ccc4c(c3)OCO4)c(C)c2c1	65.3*	21.3	-18.8	72.5*	62.5*	-30.6	63.0*	4.0	85.7*	53.3*	37.9
CCc1ccccc1NC(=O)CNC(=O)CCC(=O)c1cc(C)sc1C	/	/	-5.9	/	/	7.1	/	/	/	/	/
